This note sets out measurements from ChEMBL document CHEMBL3286151, “Biological activities of novel pyrazolyl hydroxamic acid derivatives against human lung cancer cell line A549” (Eur J Med Chem, 2014).

Activity calls are given as the source filed them. The rule behind the calls is not given here.

Assay [1] concerns A549. Briefly: Cell cycle arrest in human A549 cells assessed as accumulation at G2/G1 phase at 10 uM after 48 hrs by propidium iodide staining-based flow cytometric analysis (reference value: 1.91%). Type of assay: functional.
The subject of assay [2] is A549. Put plainly: Induction of autophagy in human A549 cells assessed as accumulation of acidic vesicles at 10 uM after 48 hrs by acridine orange staining-based fluorescence microscopic analysis. Format: functional, cell-based. The gist of the method:
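Acidic vesicles in A549 cells after 10 µM exposure for 48 h. Cells stained with acridine orange (100 µg/mL) for 1 min at room temperature, then imaged by fluorescence microscopy at 200×.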

Assay [3] relates to A549. Put plainly: Induction of apoptosis in human A549 cells assessed as chromatin condensation at 10 uM after 48 hrs by Hoechst 33258 staining-based fluorescence microscopic analysis. Format: functional, cell-based. The procedure, abridged:
(§1)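 A549 cells seeded 24 h, then treated at 10 µM for 48 h in 1% serum RPMI-1640 against a 0.1% DMSO control. Fixed in 4% paraformaldehyde for 10 min at room temperature and stained with Hoechst 33258 (2 µg/mL) for 20 min. Nuclear morphology was scored by fluorescence microscopy at 200×.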

Assay [4] has as its system A549. Put plainly: Cytotoxicity against human A549 cells assessed as growth inhibition after 24 to 48 hrs by sulforhodamine B assay. Format: functional, cell-based. The gist of the method: (§2)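 A549 cells seeded 24 h in RPMI-1640 with 10% bovine calf serum, then exposed in 1% serum medium to 1, 5 and 10 µM for 24 h and 48 h. 0.1% DMSO served as control and 5-FU as positive control. Viability by SRB staining, absorbance 540 nm, calculated relative to DMSO control. Mean ± SEM, n = 3, Student's t-test.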
Background: In SRB staining, fixed cells bind dye roughly in proportion to their protein.

Assay [5] deals with A549. Briefly: Induction of necrosis in human A549 cells at 10 uM after 48 hrs by LDH assay. Type of assay: functional, cell-based. The procedure, abridged: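 Necrosis read-out: A549 cells exposed to 10 µM or 0.1% DMSO control for 48 h. Culture medium was collected and LDH activity measured with a commercial kit. Mean ± SEM, n = 3, Student's t-test.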
For assay [6], the system named is A549. Briefly: Induction of apoptosis in human A549 cells assessed as appearance of apoptotic bodies at 10 uM after 48 hrs by Hoechst 33258 staining-based fluorescence microscopic analysis. Type of assay: functional, cell-based. The gist of the method: as §1
The subject of assay [7] is A549. Briefly: Cell cycle arrest in human A549 cells assessed as accumulation at G1 phase at 10 uM after 48 hrs by propidium iodide staining-based flow cytometric analysis (reference value: 54.5%). Format: functional.
In assay [8] the test system is A549. Put plainly: Cytotoxicity against human A549 cells assessed as growth inhibition at 1 to 10 uM by sulforhodamine B assay. Format: functional, cell-based. The settings on record: TDE = time-dependent effect. The procedure, abridged: as §2
Assay [9] has as its system A549. Briefly: Cytotoxicity against human A549 cells assessed as growth inhibition at 1 to 10 uM after 48 hrs by sulforhodamine B assay relative to control. Format: functional. The gist of the method: as §2
The test system of assay [10] is A549. Put plainly: Induction of apoptosis in human A549 cells assessed as nuclear fragmentation at 10 uM after 48 hrs by Hoechst 33258 staining-based fluorescence microscopic analysis. Type of assay: functional, cell-based. The procedure, abridged:
as §1

Assay [11] concerns A549. Put plainly: Cell cycle arrest in human A549 cells assessed as accumulation at S phase at 10 uM after 48 hrs by propidium iodide staining-based flow cytometric analysis (reference value: 35.18%). Type of assay: functional. On the technique in general: Flow cytometry measures light scatter and fluorescence of single cells or particles in a stream.
Assay [12] has as its system A549. Put plainly: Induction of autophagosome formation in human A549 cells assessed as conversion of LC3-1 to LC3-2 at 5 to 10 uM after 24 hrs by Western blotting analysis. Type of assay: functional, cell-based.
Assay [13] concerns A549. Put plainly: Cell cycle arrest in human A549 cells assessed as accumulation at G2 phase at 10 uM after 48 hrs by propidium iodide staining-based flow cytometric analysis (reference value: 10.32%). Format: functional.
Assay [14] relates to A549. Put plainly: Induction of autophagosome formation in human A549 cells assessed as increase in LC3-2 protein level at 5 to 10 uM after 24 hrs by Western blotting analysis. Type of assay: functional, cell-based. For orientation: Immunoblotting shows a protein as a band on a membrane.
Assay [15] deals with A549. Put plainly: Induction of autophagosome formation in human A549 cells assessed as LC3-2 to LC3-1 ratio at 5 to 10 uM after 24 hrs by Western blotting analysis. Format: functional, cell-based.
Assay [16] deals with A549. Briefly: Induction of autophagic flux in human A549 cells assessed as decrease in p62 protein level at 5 to 10 uM after 24 hrs by Western blotting analysis. Format: functional, cell-based.

With `CC(C)(C)c1ccc(Cn2nc(-c3ccccc3)cc2C(=O)NO)cc1`, the Activity amounted to 1.8% in the assay with A549 [1], 72.8% in the assay with A549 [7], 24.87% in the assay with A549 [11] and 2.32% in the assay on A549 [13]. The result in the assay with A549 [2], with A549 [12], in the assay on A549 [14], in the assay on A549 [15] and in the assay with A549 [16] was Active. Besides, the outcome in the assay on A549 [3], with A549 [5], with A549 [6] and with A549 [10] was inactive. For the same compound, the IC50 in the assay on A549 [4] was found to be 1.72 µM. The entries for the “growth inhibition (GI)” value in the assay on A549 [4], in the assay on A549 [8] and in the assay on A549 [9] were “Dose-dependent effect”, “tde” and “<=70%”, respectively.
For `O=C(NO)c1cc(-c2ccc(Cl)cc2)nn1Cc1ccc(Cl)nc1`, the Activity worked out at 1.84% with A549 [1], 71.91% in the assay with A549 [7], 28.09% in the assay with A549 [11] and 0% with A549 [13]. Besides, the outcome in the assay with A549 [2], in the assay on A549 [12], with A549 [14], with A549 [15] and in the assay on A549 [16] was Active. Further, the result in the assay with A549 [3], in the assay with A549 [5], with A549 [6] and in the assay with A549 [10] was inactive. Also, the IC50 in the assay with A549 [4] came to 4.21 µM. Moreover, the “growth inhibition (GI)” value was “Dose-dependent effect” in the assay with A549 [4], “tde” in the assay on A549 [8] and “<=70%” in the assay with A549 [9].
Regarding `COc1ccc(-c2cc(C(=O)NO)n(Cc3ccc([N+](=O)[O-])cc3)n2)cc1`, the outcome in the assay with A549 [2] was Active. The result in the assay on A549 [3], in the assay with A549 [5], in the assay with A549 [6] and in the assay on A549 [10] was inactive. The IC50 with A549 [4] worked out at 7.11 µM. Further, the entries for the “growth inhibition (GI)” value in the assay with A549 [4] and with A549 [8] were “Dose-dependent effect” and “tde”, respectively.
Take `O=C(NO)c1cc(-c2ccc(Cl)cc2)nn1Cc1ccccc1`: the outcome with A549 [2] was Active. Besides, the outcome in the assay on A549 [3], in the assay with A549 [5], in the assay with A549 [6] and with A549 [10] was inactive. The IC50 with A549 [4] stood at 4.44 µM. Besides, the results for the “growth inhibition (GI)” value in the assay on A549 [4] and in the assay on A549 [8] were “Dose-dependent effect” and “tde”, respectively.
On to `O=C(NO)c1cc(-c2ccccc2)nn1Cc1ccccc1`, for which the outcome in the assay on A549 [2] was Active. Moreover, the result in the assay on A549 [3], in the assay on A549 [5], in the assay on A549 [6] and in the assay with A549 [10] was inactive. In addition, the IC50 in the assay with A549 [4] was 5.6 µM. For the same compound, the “growth inhibition (GI)” value was “Dose-dependent effect” with A549 [4] and “tde” in the assay on A549 [8].
Turning to `COc1ccc(-c2cc(C(=O)NO)n(Cc3ccc(Cl)nc3)n2)cc1`, the outcome with A549 [2] and in the assay on A549 [5] was Active. Further, the result in the assay with A549 [3], with A549 [6] and with A549 [10] was inactive. Also, the IC50 with A549 [4] was 8.56 µM. The results for the “growth inhibition (GI)” value in the assay with A549 [4] and in the assay with A549 [8] were “Dose-dependent effect” and “tde”, respectively.
On to `COc1ccc(-c2cc(C(=O)NO)n(Cc3ccccc3)n2)cc1`, for which the result in the assay with A549 [2] was Active. In addition, the outcome with A549 [3], in the assay on A549 [5], with A549 [6] and in the assay with A549 [10] was inactive. Further, the IC50 in the assay with A549 [4] was found to be 6.77 µM. The “growth inhibition (GI)” value with A549 [4] is “Dose-dependent effect”; in the assay with A549 [8], “tde”.
`COc1ccc(-c2cc(C(=O)NO)n(Cc3ccc(C(C)(C)C)cc3)n2)cc1`: the result in the assay with A549 [2] and in the assay with A549 [5] was Active. Moreover, the result in the assay with A549 [3], with A549 [6] and in the assay on A549 [10] was inactive. Further, the concentration for half-maximal inhibition (IC50) with A549 [4] amounted to 2.56 µM. Further, the “growth inhibition (GI)” value was “Dose-dependent effect” in the assay with A549 [4], “tde” with A549 [8] and “<=70%” in the assay with A549 [9].
Regarding `O=C(NO)c1cc(-c2ccccc2)nn1Cc1ccc([N+](=O)[O-])cc1`, the result in the assay on A549 [2] was Active. In addition, the outcome in the assay with A549 [3], in the assay on A549 [5], in the assay with A549 [6] and in the assay with A549 [10] was inactive. Further, in the assay on A549 [4], the IC50 worked out at 6 µM. Moreover, the “growth inhibition (GI)” value in the assay on A549 [4] is “Dose-dependent effect”; in the assay with A549 [8], “tde”.
`CC(C)(C)c1ccc(Cn2nc(-c3ccc(Cl)cc3)cc2C(=O)NO)cc1`: the Activity in the assay with A549 [1] is 1.96%; in the assay with A549 [7] it was 78.73%; with A549 [11], 21.27%; in the assay with A549 [13], 0%. Also, the result in the assay with A549 [2], in the assay with A549 [12], in the assay on A549 [14], in the assay with A549 [15] and in the assay on A549 [16] was Active. Further, the outcome in the assay on A549 [3], with A549 [5], in the assay with A549 [6] and with A549 [10] was inactive. Moreover, the half-maximal inhibitory concentration (IC50) with A549 [4] stood at 1.82 µM. The “growth inhibition (GI)” value in the assay on A549 [4] is “Dose-dependent effect”; in the assay on A549 [8] it was “tde”; in the assay on A549 [9], “<=70%”.
Turning to `O=C(NO)c1cc(-c2ccc(Cl)cc2)nn1Cc1ccc([N+](=O)[O-])cc1`, the result in the assay with A549 [2] was Active. Moreover, the outcome in the assay with A549 [3], with A549 [5], in the assay with A549 [6] and in the assay on A549 [10] was inactive. The half-maximal inhibitory concentration (IC50) with A549 [4] is 7.78 µM. Moreover, the figures for the “growth inhibition (GI)” value in the assay with A549 [4] and in the assay with A549 [8] were “Dose-dependent effect” and “tde”, respectively.
For `O=C(NO)c1cc(-c2ccccc2)nn1Cc1ccc(Cl)nc1`, in the assay with A549 [2], the result was Active. The outcome with A549 [3], in the assay on A549 [5], in the assay with A549 [6] and in the assay on A549 [10] was inactive. In addition, in the assay with A549 [4], the IC50 turned out to be 8.5 µM. Further, the results for the “growth inhibition (GI)” value with A549 [4] and with A549 [8] were “Dose-dependent effect” and “tde”, respectively.
With `O=c1[nH]cc(F)c(=O)[nH]1` [FLUOROURACIL], the IC50 in the assay on A549 [4] came out at 1.65 µM.

By IC50 is commonly meant the concentration that inhibits the measured activity by half.
